Results from different studies.
Protocols differ between the studies behind these lines.
Target: Insulin receptor (INSR, Homo sapiens, UniProt P06213)

Compound | read-out | mode | method | concentration | measurement | value
C=CC(=O)N1CCC([C@@H]2CCNc3c(C(N)=O)c(-c4ccc(Oc5ccccc5)cc4)nn32)CC1 | cell-free assay |  |  | 1 µM | inhibition | 0%
N#Cc1ccc(NC(=O)Nc2ccccc2)cc1 | cell-free assay |  | competition with immobilised ligand | 25 µM | remaining binding | 89%
CC#CC(=O)N1CCC[C@H]1c1nc(-c2ccc(C(=O)Nc3ccccn3)cc2)c2c(N)nccn12 | enzyme activity | inhibitor |  | 1 µM | inhibition | 0%
COc1ccc2oc(-c3ccc4nc(N)oc4c3)c/c(=N\c3ccccc3NC(=O)CCN)c2c1 | binding |  |  | 1 µM | remaining binding | 85%
COc1ccc2[nH]c3c4[nH]c5ccc(OC)cc5c4c4c(c3c2c1)C(=O)NC4=O | binding |  |  | 1 µM | remaining binding | 66%
C1=C/COCc2cc(ccc2OCCN2CCCC2)Nc2nccc(n2)-c2cccc(c2)COC/1 | binding |  |  | 0.1 µM | remaining binding | 83%
C[C@H]1CC[C@H](n2c3cnccc3c3cnc(Nc4ccc5c(n4)CCN(C(=O)CO)C5)nc32)CC1 | binding |  |  | 1 µM | remaining binding | 96%
CCCCC(=O)Nc1ccc(-c2ccc3ncn(CCC)c(=O)c3c2)cn1 | binding |  | competition with immobilised ligand | 0.5 µM | remaining binding | 100%
